One assay deals with rat TRPV1 (A657P). Description: Whole cell patch clamp, HEK293 cells expressing rat TRPV1. It counts as cell-based. As to conditions: +80 mV. (In general: Patch clamp records ionic current or voltage across a cell membrane.)
In another assay the test system is TRPV1. It counts as cell-based, rat. As to conditions: outside-out patches containing a single functional TRPV1 channel; capsaicin 1 μM.
For assay [1], the system named is X. laevis frog TRPV1 (xTRPV1). The experiment in a line: Two-electrode voltage clamp, Xenopus oocytes expressing wild type frog TRPV1. The conditions noted are these: +80 mV. The format is cell-based. The procedure, abridged:
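Frog TRPV1 coding sequence cloned from trigeminal and dorsal root ganglion RNA. cRNA made by T7 transcription; stage V–VI oocytes injected with 3–50 ng per oocyte and recorded 3-7 days later in normal frog Ringer's buffered with HEPES (pH 7.4) or MES (pH 5.5). Toxins expressed recombinantly in E. coli, His tag removed by TEV protease, concentration set from predicted 280 nm extinction coefficient.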
In general terms: Two-electrode voltage clamp is typically applied to oocytes expressing channels or transporters.

For assay [2], the target named is T1, rat TRPV1 (Rattus norvegicus, UniProt O35433). The experiment in a line: Whole-cell patch-clamp recording from TRPV1-expressing HEK293 cells. The format is cell-based.
For assay [3], the system named is capsaicin-sensitive trigeminal neurons. Description: Whole cell patch clamp recordings from capsaicin-sensitive trigeminal neurons. It counts as cell-based, mouse. The conditions noted are these: capsaicin 1 μM.
In assay [4] the target is T1, rat TRPV1. The experiment in a line: Calcium imaging dose-response in TRPV1-expressing HEK293 cells. It counts as cell-based. The conditions noted are these: ruthenium red 10 μM co-applied.
Assay [5] deals with FLAG-TRPV1 (rat) (rat) (UniProt O35433).
A further assay relates to rat Kv2.1 E277K. The format is cell-based. The conditions noted are these: VaTx1 20 μM; n = 3-5 cells per trace.
The test system of a further assay is rat Kv2.1 F274R. It counts as cell-based. As to conditions: VaTx1 20 μM; n = 3-5 cells per trace.
The test system of another assay is rat Kv2.1 I273Y. It counts as cell-based. As to conditions: VaTx1 20 μM; n = 3-5 cells per trace.
The target in assay [6] is FLAG-TRPV1 (rat) (rat) (UniProt O35433). The source holds these as a separate data set.

Entries after “also recorded” stand apart in the source; their conditions may differ. Like-named read-outs stand apart in the source and are kept apart here. No end group written: not given here.

This is an account of results in article PMC2905675 (Cell, 2010).

T1 sequence (O35433 whole entry): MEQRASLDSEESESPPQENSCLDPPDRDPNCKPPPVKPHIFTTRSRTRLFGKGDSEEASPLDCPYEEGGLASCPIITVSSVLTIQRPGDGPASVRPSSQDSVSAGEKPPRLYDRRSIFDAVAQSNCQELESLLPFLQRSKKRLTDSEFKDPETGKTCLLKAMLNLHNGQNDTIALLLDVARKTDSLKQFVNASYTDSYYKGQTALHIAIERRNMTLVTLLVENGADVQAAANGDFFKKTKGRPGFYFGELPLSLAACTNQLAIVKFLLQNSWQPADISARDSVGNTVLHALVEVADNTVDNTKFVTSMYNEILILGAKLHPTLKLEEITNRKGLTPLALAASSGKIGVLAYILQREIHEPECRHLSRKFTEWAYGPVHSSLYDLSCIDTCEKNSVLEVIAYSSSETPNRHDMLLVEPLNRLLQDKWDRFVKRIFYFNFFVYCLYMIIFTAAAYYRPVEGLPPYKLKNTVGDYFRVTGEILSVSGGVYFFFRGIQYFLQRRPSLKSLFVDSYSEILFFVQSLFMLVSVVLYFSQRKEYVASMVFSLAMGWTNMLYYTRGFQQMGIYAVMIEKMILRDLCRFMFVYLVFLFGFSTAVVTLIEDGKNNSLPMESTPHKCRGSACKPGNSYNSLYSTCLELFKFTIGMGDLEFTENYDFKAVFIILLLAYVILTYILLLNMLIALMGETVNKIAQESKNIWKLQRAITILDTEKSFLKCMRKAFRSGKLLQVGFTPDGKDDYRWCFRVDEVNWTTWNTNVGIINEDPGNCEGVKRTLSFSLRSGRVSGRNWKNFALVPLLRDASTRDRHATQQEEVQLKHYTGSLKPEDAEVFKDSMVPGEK
FLAG-TRPV1 (rat) (rat), sequence (O35433 whole entry): as above
recombinant DkTx, sequence (P0CH43 whole entry): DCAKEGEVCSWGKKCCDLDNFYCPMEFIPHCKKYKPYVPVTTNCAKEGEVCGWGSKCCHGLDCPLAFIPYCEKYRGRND
native DkTx (double-knot toxin), sequence (P0CH43 whole entry): as above

As to `COc1cc(CNC(=O)CCCC/C=C/C(C)C)ccc1O` [capsaicin], the “sensitivity of rat TRPV1 (A657P)” value in the assay with rat TRPV1 (A657P) (DkTx 2 μM, VaTx3 2 μM, capsaicin 1 μM) was “retained sensitivity”. Further, in the assay on TRPV1, the “unitary conductance of single channel events” value was found to be 118 pS. Moreover, the “sensitivity of frog TRPV1 (xTRPV1)” value in assay [1] is “responds”. In addition, the “τoff, time constant of current decay on washout” value on rat TRPV1 [2] is reported as 0.17 min. The “time for evoked currents to return to baseline after washout” value in assay [3] is ≤ 10 s.
In the case of `N.N.N.N.N.N.N.N.N.N.N.N.N.N.[Cl-].[Cl-].[Cl-].[Cl-].[Cl-].[Cl-].[O-2].[O-2].[Ru+3].[Ru+3].[Ru+4]` [ruthenium red], the “effect on DkTx-evoked calcium increases” value on rat TRPV1 [4] is reported as “inhibits toxin-evoked responses”.
Consider “K1 (Knot 1, N-terminal ICK peptide of DkTx-HYR)”, for which the EC50 of TRPV1 activation, calcium imaging of TRPV1-expressing HEK293 cells with FLAG-TRPV1 (rat) (rat) [5] turned out to be 8900 nM.
Take “K2 (Knot 2, C-terminal ICK peptide of DkTx-HYR)”: in the assay with FLAG-TRPV1 (rat) (rat) [5], the EC50 of TRPV1 activation, calcium imaging of TRPV1-expressing HEK293 cells came to 970 nM.
On to “VaTx1: vanillotoxin, ICK peptide from the Trinidad Chevron tarantula (Psalmopoeus cambridgei) that activates TRPV1 and inhibits Kv2.1 (SECRWFMGGCDSTLDCCKHLSCKMGLYYCAWDGTF; ends and bridges not checked; cysteine pairing not given here)”, for which, in the assay on rat TRPV1 (A657P) (VaTx1 100 μM), the “VaTx1 activation of TRPV1 (A657P)” value is on record as “abolished”. Further, the “effect of E277K mutation on VaTx1-mediated inhibition of Kv2.1” value in the assay on rat Kv2.1 E277K is “eliminated VaTx1-mediated inhibition”. Also, the “activation of wild type rat TRPV1 currents” value with rat TRPV1 [2] (VaTx1 100 μM, whole cell patch clamp, +80 mV) was “activation”. Also, the “effect of F274R mutation on VaTx1-mediated inhibition of Kv2.1” value in the assay on rat Kv2.1 F274R was “eliminated VaTx1-mediated inhibition”. The “effect of I273Y mutation on VaTx1-mediated inhibition of Kv2.1” value in the assay on rat Kv2.1 I273Y is reported as “modest effect; also recorded: no substantial effect”.
With “native DkTx (double-knot toxin) (from UniProt P0CH43 1-79) (peptide)”, in the assay with FLAG-TRPV1 (rat) (rat) [6], the EC50 of TRPV1 activation, calcium imaging of TRPV1-expressing HEK293 cells was 230 nM.
“recombinant DkTx (from UniProt P0CH43 1-79) (peptide)”: the EC50 of TRPV1 activation, calcium imaging of TRPV1-expressing HEK293 cells with FLAG-TRPV1 (rat) (rat) [6] was found to be 140 nM.
